E-selectin induc – E-selectin induction on HUVECs; P16581; HUVEC E-selectin immunofluorescence imaging; normalized: neutral wells 0, TNF-alpha wells 100; activation, % at 7.58 µM; 260,000 compounds, 0.37% hits; AID 686992;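 active means mean E-selectin-positive cell signal at least 10% of the positive control, reached in at least 60% of replicates, without over 20% cell loss; inconclusive means no rule given, readout overlaps actives, possibly toxicity-flagged; inactive means the rest, including those meeting only one limit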
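assay system = HUVEC, human umbilical vein endothelial cells | input = 3,000 HUVEC seeded per well | medium = EGM-2 growth medium on 0.1% gelatin-coated wells | dosing = one compound dose added by pin transfer | signal = immunofluorescence imaging | read-out basis = % PE-positive cells | control set = TNF-alpha, DMSO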
C2C12 statin – suppressors of simvastatin-induced myotoxicity in C2C12 myotubes; ATP luminescence, 48 h; scaled: DMSO 0, geranylgeraniol control 100; 330,000 compounds, 0.78% hits; rescue of ATP level, % at 7.49 µM;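 active means mean ATP rescue above about 67%, or every replicate alone reaching that limit, limit read from the data, passing the limit was not always enough; inconclusive means no clear call, values can overlap the other calls; inactive means mean under the limit and some replicate under it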;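 further: myotubes were challenged with 10 µM simvastatin during compound exposure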
DENV2 CPE rescue – inhibitors of DENV2 cytopathic effect; DENV2-infected cells, cytopathic effect rescue, plate reader; CPE inhibition, % at 9.99 µM; 350,000 compounds, 1.7% hits; in the data active means CPE inhibition above about 20%, passing the limit was not always enough; inconclusive means no clear call, values can overlap the other calls; tested in BHK-21 cells;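 further: 0% = median of neutral control wells and 100% = median of positive control wells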
The depositor's hits bear a star; u = inconclusive; x = no result given. Most compounds without a hit are left out; they make up all but 2.2% or so of the library.

SMILES	E-selectin induc	C2C12 statin	DENV2 CPE rescue
C[C@H](CO)N1C[C@H](C)[C@H](CN(C)S(C)(=O)=O)Oc2cc(C3=CCCC3)ccc2S1(=O)=O	0	11	x
COc1ccc(-c2nc3cc(C)c(Br)c(C)n3c2CC(C)(C)C)cc1OC	177*	-8	-9
CCc1ccccc1N(C(=O)c1ccco1)C(C(=O)NC1CCCC1)c1cccnc1 (centres undefined)	x	4	54*
CO[C@@H]1CN(C)C(=O)c2cc(NC(=O)C3CCCCC3)ccc2OC[C@@H](C)N(Cc2nccs2)C[C@H]1C	0	5	-1
N#Cc1ccccc1Sc1ccccc1C(=O)OCC(=O)NC12CC3CC(CC(C3)C1)C2	0	x	x
COc1ccc(CN(C)C[C@H]2Oc3ccc(NS(C)(=O)=O)cc3C(=O)N([C@@H](C)CO)C[C@H]2C)cc1	-8	-5	-17
Cc1ccccc1NC(=S)N1CCC(C(=O)c2ccc(F)cc2)CC1	x	-36	2
COc1ccccc1NC(=O)N1C[C@@H](O)COC[C@H]2O[C@@H](CC(=O)NCCc3ccccc3)CC[C@@H]21	0	-3	2
C[C@@H]1CN([C@H](C)CO)C(=O)c2cc(C#CC(C)(C)O)cnc2O[C@@H]1CN(C)C(=O)c1ccccc1F	-1	-5	-1
CCC(=O)Nc1ccc2c(c1)C(=O)N(C)C[C@@H](OC)[C@H](C)CN(Cc1ccccc1)[C@@H](C)CO2	1	6	37*
CC(=O)N1CC2(C1)[C@H](c1ccc(-c3ccc(C#N)cc3)cc1)[C@@H](CO)N2C(=O)C1CC1	0	x	84*
C[C@@H]1CCCCO[C@@H](CN(C)Cc2ccc(C(F)(F)F)cc2)[C@H](C)CN([C@H](C)CO)C(=O)c2cc(NC(=O)Cc3ccccc3)ccc2O1	1	-20	40*
CN(C)S(=O)(=O)c1ccc(Cl)c(C(=O)Nc2nc3ccccc3[nH]2)c1	30*	-7	4
CO[C@@H]1CN(C)C(=O)c2ccc(NC(=O)CC(F)(F)F)cc2OC[C@H](C)N(C(C)=O)C[C@@H]1C	0	x	108*
CCCN1[C@H](C(=O)NCC)[C@@H](CO)[C@@H]2Cn3c(ccc(/C=C/c4ccccc4)c3=O)[C@@H]21	0	16	-9
CN1c2ccc(-c3cccc(C#N)c3)cc2[C@@H]2[C@@H](CCN2S(=O)(=O)c2cccc(F)c2)[C@@H]1CO	0	-43	73*
COc1cccc(-c2ccc3c(c2)[C@H]2[C@H](CCN2C(=O)c2ccccc2F)[C@@H](CO)N3C)c1	0	-22	-5
COc1ccc(CNC(=O)c2cccnc2Sc2ccc(C)c(C)c2)cc1	x	11	x
c1ccc2c(c1)nc(-c1ccncc1)n2CCNc1nc(CN2CCCCC2)cs1	0	88*	4
O=C(C[C@H]1CC[C@@H]2[C@H](COC[C@H](O)CN2C(=O)c2ccccc2F)O1)N1CCCCC1	0	5	2
COc1cccc(-c2ccc3c(c2)[C@H]2[C@H](CCN2S(=O)(=O)c2ccccc2C)[C@H](CO)N3C)c1	-1	-19	-1
C[C@H](CO)N1C[C@H](C)[C@H](CN(C)Cc2ccc3c(c2)OCO3)Oc2ccc(NS(=O)(=O)c3cn(C)cn3)cc2C1=O	x	-16	4
C/C(=N\NC(=O)CNc1ccccc1Cl)C(C)(C)C	x	72*	x
Cc1ccc(S(=O)(=O)N2C[C@H](O)COC[C@H]3O[C@H](CC(=O)NCCN4CCCCC4)CC[C@@H]32)cc1	0	12	1
N#C[C@@H]1[C@H](c2ccc(-c3ccccc3F)cc2)[C@H](CO)N1C(=O)c1ccccn1	-1	6	0
SMILES	E-selectin induc	C2C12 statin	DENV2 CPE rescue
COc1cccc(C(CC(=O)NCc2ccco2)NS(=O)(=O)c2ccc(C)cc2)c1OC (centres undefined)	x	100*	x
C[C@H](CO)N1C[C@H](C)[C@@H](CN(C)Cc2ccc(C(=O)Nc3ccccc3N)cc2)Oc2ccc(NS(=O)(=O)c3cccs3)cc2C1=O	-3	-32	-5
O=C(c1ccccc1)N1CCN(C(=O)c2ccccc2)CC1	x	3	x
Cn1c(=O)c2cc(S(=O)(=O)NC(C(=O)Nc3cccnc3)c3ccccc3)ccc2n(C)c1=O (centres undefined)	0	7	-8
Cc1ccc(S(=O)(=O)Nc2ccc3c(c2)C(=O)N([C@@H](C)CO)C[C@H](C)[C@@H](CN(C)C(=O)Nc2cccc4ccccc24)O3)cc1	0	-4	1
C[C@@H]1CN([C@@H](C)CO)C(=O)c2cc(NS(C)(=O)=O)ccc2O[C@H]1CN(C)Cc1ccc(-c2ccccc2)cc1	0	11	32*
